Measured values: paper PMC2765488 (Journal of medicinal chemistry, 2009)

Experiments:
[1] = format: physicochemical
Summary of the method: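 Capacity factors from analytical reversed-phase HPLC retention times (diphenyl column; 0.1% TFA water/acetonitrile; linear 20–100% B over 40 min, 20 min re-equilibration). […] Linear logD–retention correlation gave calculated logD.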

[2] = system: 6 Hz corneal stimulation limbic seizure; details: cited from earlier work; for Anticonvulsant activity, mice protected/tested, 15' / Anticonvulsant activity, mice protected/tested, 30' / Anticonvulsant activity, mice protected/tested, 1h / Anticonvulsant activity, mice protected/tested, 2h / Anticonvulsant activity, mice protected/tested, 4h: 6 Hz, 32 mA, 4 mg/kg i.p.; for Anticonvulsant activity, mice protected/tested, 15': 15 min after administration; for Anticonvulsant activity, mice protected/tested, 30': 30 min after administration; for Anticonvulsant activity, mice protected/tested, 1h: 1 h after administration; for Anticonvulsant activity, mice protected/tested, 2h: 2 h after administration; for Anticonvulsant activity, mice protected/tested, 4h: 4 h after administration
[3] = CD, in the presence of 50% v/v 2,2,2-trifluoroethanol; cited from earlier work
[4] = Mouse pain assay following i.p. administration; format: in vivo; details: unpublished results of the authors
human serum albumin = details: higher affinity of C8 versus C14; cited from earlier work
[5] = buffered 25% rat blood serum, 37 °C; cited from earlier work

Row | Molecule | chromatographic logD [1] | Anticonvulsant activity, mice protected/tested, 15' [2] | Anticonvulsant activity, mice protected/tested, 30' [2] | Anticonvulsant activity, mice protected/tested, 1h [2] | Anticonvulsant activity, mice protected/tested, 2h [2] | Anticonvulsant activity, mice protected/tested, 4h [2] | α-helix content [3] | further results
1 | CCCCCCCC(=O)NCCCC[C@H](NC(=O)[C@H](CCCCN)NC(=O)[C@H](CCCCN)NC(=O)[C@@H]1CCCN1C(=O)CNC(=O)[C@H](CC(C)C)NC(=O)[C@H](CC(C)C)NC(=O)[C@H](Cc1ccc(O)cc1)NC(=O)CNC(=O)[C@H](C)NC(=O)[C@H](CO)NC(=O)[C@H](CC(N)=O)NC(=O)[C@H](CC(C)C)NC(=O)[C@@H](NC(=O)[C@H](Cc1c[nH]c2ccccc12)NC(=O)CNC)[C@@H](C)O)C(=O)N[C@@H](CCCCN)C(N)=O [Gal-B2-C8] | 0.78 |  |  |  |  |  |  | 
2 | (Sar)WTLNSAGYLLGPKKKK [Gal-(K)4, reference compound] |  | 0/4 | 3/4 | 1/3 | 0/3 | 0/4 | 14% | 
3 | CCCCCCCCCCCCCCCC(=O)NCCCC[C@H](NC(=O)[C@H](CCCCN)NC(=O)[C@H](CCCCN)NC(=O)[C@@H]1CCCN1C(=O)CNC(=O)[C@H](CC(C)C)NC(=O)[C@H](CC(C)C)NC(=O)[C@H](Cc1ccc(O)cc1)NC(=O)CNC(=O)[C@H](C)NC(=O)[C@H](CO)NC(=O)[C@H](CC(N)=O)NC(=O)[C@H](CC(C)C)NC(=O)[C@@H](NC(=O)[C@H](Cc1c[nH]c2ccccc12)NC(=O)CNC)[C@@H](C)O)C(=O)N[C@@H](CCCCN)C(N)=O [Gal-B2] |  | 3/4 | 4/4 | 4/4 | 4/4 | 0/4 | 23% | analgesic activity [4]: comparable analgesic activities; anticonvulsant ED50 ([2]; i.p., 6 Hz pharmacoresistant model of epilepsy): 0.8 mg/kg
4 | CCCCCCCC(=O)O [octanoic acid] |  |  |  |  |  |  |  | affinity to human serum albumin compared to the C14 (myristic acid) (human serum albumin): 11 fold
5 | Gal(1-16): unmodified Gal(1-16) analog |  |  |  |  |  |  |  | half-time in 25% rat serum [5]: 7.8 min
6 | CCCCCCCCCCCCCCCCCC(=O)NCCCC[C@H](NC(=O)[C@H](CCCCN)NC(=O)[C@H](CCCCN)NC(=O)[C@@H]1CCCN1C(=O)CNC(=O)[C@H](CC(C)C)NC(=O)[C@H](CC(C)C)NC(=O)[C@H](Cc1ccc(O)cc1)NC(=O)CNC(=O)[C@H](C)NC(=O)[C@H](CO)NC(=O)[C@H](CC(N)=O)NC(=O)[C@H](CC(C)C)NC(=O)[C@@H](NC(=O)[C@H](Cc1c[nH]c2ccccc12)NC(=O)CNC)[C@@H](C)O)C(=O)N[C@@H](CCCCN)C(N)=O [Gal-B2-C18] | 1.35 |  |  |  |  |  |  | 
